Measured values: ChEMBL document CHEMBL4130528, “Serotonin Analogues as Inhibitors of Breast Cancer Cell Growth” (ACS Med Chem Lett, 2017)

Assays:
MCF7 = test: Cytotoxicity against human MCF7 cells assessed as reduction in cell viability by cell titer 96 aqueous one solution based assay; format: functional
Method in brief: (§1)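 MDA-MB-231 and MCF-7 breast cancer cells were treated with increasing concentrations of compound. Viability was read by MTS assay, and IC50 values were derived from the concentration–response data.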

MDA-MB-231 = test: Cytotoxicity against human MDA-MB-231 cells assessed as reduction in cell viability by cell titer 96 aqueous one solution based assay; format: functional; method in brief: as §1

## N#CCCCCCCOc1ccc2[nH]cc(CCN)c2c1
MCF7
  IC50: > 50 µM
MDA-MB-231
  IC50: > 50 µM

## CCCCCCCCCCCCCCCCOc1ccc2[nH]cc(CCN)c2c1
MCF7
  IC50: 13 µM
MDA-MB-231
  IC50: 7.5 µM

## CCCCCCCCCCCCCCOc1ccc2[nH]cc(CCN)c2c1
MCF7
  IC50: 8.4 µM
MDA-MB-231
  IC50: 4.8 µM

## CCCCOc1ccc2[nH]cc(CCN)c2c1
MCF7
  IC50: 45 µM
MDA-MB-231
  IC50: 48 µM

## CCCCCCCCOc1ccc2[nH]cc(CCN)c2c1
MCF7
  IC50: 13 µM
MDA-MB-231
  IC50: 7.3 µM

## NCCc1c[nH]c2ccc(OCc3cccc(COc4ccc5[nH]cc(CCN)c5c4)c3)cc12
MCF7
  IC50: 22 µM
MDA-MB-231
  IC50: 18 µM

## NCCc1c[nH]c2ccc(OCc3ccc(COc4ccc5[nH]cc(CCN)c5c4)cc3)cc12
MCF7
  IC50: 24 µM
MDA-MB-231
  IC50: 20 µM

## NCCc1c[nH]c2ccc(OCCCCCCCCCBr)cc12
MCF7
  IC50: 17 µM
MDA-MB-231
  IC50: 10 µM

## NCCc1c[nH]c2ccccc12 [TRYPTAMINE]
MCF7
  IC50: > 50 µM
MDA-MB-231
  IC50: > 50 µM
